Compound activity as filed in PubChem BioAssay.
INS promoter act = TRM-6 insulin promoter activation; TRM-6 cells, insulin promoter eGFP reporter, imaging; plate-scaled: unstimulated 0, stimulated control 100; activation, % at 2 µM; actives 0.81% (n = 130,000); AID 1296;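 active = activation at 2 µM above a set limit, confirmed on inspection of the cell images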;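 also: share of cells whose green reporter signal exceeds an intensity cutoff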
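System – human fetal islet-derived TRM-6 cells with tamoxifen-inducible insulin promoter–eGFP reporter · Amount – 1,000 cells per well · Schedule – overnight tamoxifen, then two-day compound incubation at 37 °C · Detection – high-content imaging of fixed cells with Hoechst nuclear stain · Read-out – percent cells above green-intensity threshold, converted to percent activation versus plate controls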
A number is an active result; – = inactive. The sample as a whole holds a higher share of hits than the screen did.

SMILES	INS promoter act
Cc1oc2ccc(NS(=O)(=O)c3ccccc3)cc2c1C(=O)Nc1ccccc1	–
CCCN1C(=O)CC(c2ccco2)Sc2ccccc21 (centres undefined)	–
CCc1ccc(N2CC(C(=O)OC)CC2=O)cc1 (centres undefined)	–
CC1CN(CCOc2ccc([N+](=O)[O-])cc2)CC(C)O1 (centres undefined)	–
OCc1nc2ccccc2n1CCCOc1ccccc1	–
CCOC(=O)c1cc2sccc2n1Cc1ccccc1	–
Cc1noc(C)c1CSc1nc2ccccc2s1	–
COc1cccc(NC(=O)c2ocnc2C)c1	–
Cc1cc(C)c(NC(=O)CN2C(=O)NC3(CCCCC3)C2=O)c(C)c1	–
Cc1ccc(NC(=O)CCC(=O)OCC(=O)c2ccc(-c3ccccc3)cc2)cc1	–
CN(C)S(=O)(=O)c1cccc(NC(=O)Cc2ccc(Cl)cc2)c1	–
Cn1cc([N+](=O)[O-])c(C(=O)N/N=C/c2ccc3c(c2)OCO3)n1	–
O=C1OC(N2CCN(C/C=C/c3ccccc3)CC2)c2ccccc21 (centres undefined)	–
Cc1ccc(S(=O)(=O)N2CCCC2C(=O)OCc2ccco2)cc1 (centres undefined)	578.6
O=C(Nc1ccccc1)c1ccncc1	–
CCc1nc(C)cn1S(=O)(=O)c1cc(C)c(OC)c(C)c1C	–
COc1ccccc1N(CC(=O)Nc1ccccc1C)S(C)(=O)=O	–
O=C(Nc1nc2ccccc2s1)C1=NN(c2ccccc2)C(=O)CC1	–
CC(OC(=O)CCc1nc2ccccc2[nH]c1=O)c1ccccc1 (centres undefined)	471
C=CCN(Cc1nc(-c2ccc(OC)c(OC)c2)oc1C)C1CCS(=O)(=O)C1 (centres undefined)	–
Nn1cnnc1SCC(=O)Nc1ccc2c(c1)OCO2	–
Cc1ccc(S(=O)(=O)N2CCCCC2C(=O)O)cc1 (centres undefined)	–
O=C(Nc1cc(C(F)(F)F)ccc1N1CCOCC1)c1cncc(Br)c1	–
O=C(O)CC(NC(=O)c1ccc2c(c1)OCO2)c1cccc([N+](=O)[O-])c1 (centres undefined)	463.6
CCN(CC)CCNC(=O)C(=O)NCC1OCCN1S(=O)(=O)c1ccc2c(c1)OCCO2 (centres undefined)	–
CCN(CC)C(=O)/C(=C\c1ccc(Br)cc1)NC(=O)c1ccccc1OC	–
COc1ccc(C2N(Cc3ccccc3)CCN2Cc2ccccc2)cc1[N+](=O)[O-]	–
O=C(O)CCC(=O)N1CCN(c2cccc(Cl)c2)CC1	467
Cc1ccc(CN2CCN(Cc3cnc(N4CCOCC4)s3)CC2CCO)o1 (centres undefined)	–
